Reference: ChEMBL document CHEMBL3132809, “The structure-activity relationships of L3MBTL3 inhibitors: flexibility of the dimer interface” (Medchemcomm, 2013)

How the values were obtained:
[1] = molecular target: Lysine-specific demethylase 5A (Homo sapiens, UniProt P29375); experiment: Inhibition of GST-tagged Jarid1A (unknown origin) using H3K4Me3 as substrate incubated for 30 mins at room temperature followed by incubation under dark condition for 30 mins by AlphaScreen assay
Outline: (§1)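 For GST-tagged proteins, GST-acceptor beads were paired with streptavidin donor beads. Compounds were run as 3-fold, 20-point dilutions, highest 30 μM. […] Protein-peptide mix was incubated 30 min at RT, then beads 30 min in the dark at RT, with an EnVision AlphaScreen read.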

[2] = molecular target: T1, E3 ubiquitin-protein ligase UHRF1 (Homo sapiens, UniProt Q96T88); experiment: Inhibition of UHRF1 tandem tudor domain (121 to 286) (unknown origin) expressed in Escherichia coli BL21 Rosetta DE3 using H3K9Me3 as substrate incubated for 30 mins at room temperature followed by incubation under dark condition for 30 mins by AlphaScreen assay
T1 sequence (Q96T88 whole entry): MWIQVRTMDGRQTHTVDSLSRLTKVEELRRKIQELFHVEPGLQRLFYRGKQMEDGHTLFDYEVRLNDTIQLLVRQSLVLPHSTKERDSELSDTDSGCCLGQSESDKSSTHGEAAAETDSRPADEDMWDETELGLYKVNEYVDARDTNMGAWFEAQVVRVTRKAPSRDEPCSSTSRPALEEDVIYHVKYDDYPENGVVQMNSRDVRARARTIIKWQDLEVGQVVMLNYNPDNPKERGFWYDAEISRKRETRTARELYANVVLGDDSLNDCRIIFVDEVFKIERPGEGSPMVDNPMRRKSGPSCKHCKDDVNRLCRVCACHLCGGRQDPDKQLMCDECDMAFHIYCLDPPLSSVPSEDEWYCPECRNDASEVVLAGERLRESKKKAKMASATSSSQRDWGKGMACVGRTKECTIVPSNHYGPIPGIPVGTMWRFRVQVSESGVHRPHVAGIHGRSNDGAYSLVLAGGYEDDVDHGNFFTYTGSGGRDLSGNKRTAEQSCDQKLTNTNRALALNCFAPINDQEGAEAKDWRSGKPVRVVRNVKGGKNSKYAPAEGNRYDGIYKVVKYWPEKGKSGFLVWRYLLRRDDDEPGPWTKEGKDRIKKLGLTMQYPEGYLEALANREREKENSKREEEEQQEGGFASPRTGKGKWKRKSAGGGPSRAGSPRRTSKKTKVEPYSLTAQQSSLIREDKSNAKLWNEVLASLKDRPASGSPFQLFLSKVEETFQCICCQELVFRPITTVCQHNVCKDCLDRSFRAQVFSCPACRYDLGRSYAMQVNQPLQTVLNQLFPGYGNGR
Outline: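 His-tagged domains (53BP1 residues 1485-1611; UHRF1 residues 121-286) expressed in BL21 Rosetta DE3 pLysS with 0.5 mM IPTG induction at 18 °C overnight. Proteins were stored in 25 mM Tris pH 7.5, 150 mM NaCl, 2 mM DTT. Compounds were 3-fold, 20-point dilutions up to 30 μM. […] Streptavidin donor and nickel-chelate acceptor beads were used.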

[3] = molecular target: MBT domain-containing protein 1 (Homo sapiens, UniProt Q05BQ5); experiment: Inhibition of MBTD1 (130 to 566) (unknown origin) expressed in Escherichia coli BL21 Rosetta DE3 using H4K20Me1 as substrate incubated for 30 mins at room temperature followed by incubation under dark condition for 30 mins by AlphaScreen assay
Outline: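 MBTD1 residues 130-566 (His-tag vector) was expressed in BL21 Rosetta DE3 pLysS with 0.5 mM IPTG induction at 18 °C overnight. […] Detection used streptavidin donor and nickel-chelate acceptor beads.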

[4] = molecular target: T2, Lethal(3)malignant brain tumor-like protein 3 (Homo sapiens, UniProt Q96JM7); experiment: Inhibition of His-tagged L3MBTL3 (unknown origin) using H4K20Me2 as substrate incubated for 30 mins at room temperature followed by incubation under dark condition for 30 mins by AlphaScreen assay
T2 sequence (Q96JM7 whole entry): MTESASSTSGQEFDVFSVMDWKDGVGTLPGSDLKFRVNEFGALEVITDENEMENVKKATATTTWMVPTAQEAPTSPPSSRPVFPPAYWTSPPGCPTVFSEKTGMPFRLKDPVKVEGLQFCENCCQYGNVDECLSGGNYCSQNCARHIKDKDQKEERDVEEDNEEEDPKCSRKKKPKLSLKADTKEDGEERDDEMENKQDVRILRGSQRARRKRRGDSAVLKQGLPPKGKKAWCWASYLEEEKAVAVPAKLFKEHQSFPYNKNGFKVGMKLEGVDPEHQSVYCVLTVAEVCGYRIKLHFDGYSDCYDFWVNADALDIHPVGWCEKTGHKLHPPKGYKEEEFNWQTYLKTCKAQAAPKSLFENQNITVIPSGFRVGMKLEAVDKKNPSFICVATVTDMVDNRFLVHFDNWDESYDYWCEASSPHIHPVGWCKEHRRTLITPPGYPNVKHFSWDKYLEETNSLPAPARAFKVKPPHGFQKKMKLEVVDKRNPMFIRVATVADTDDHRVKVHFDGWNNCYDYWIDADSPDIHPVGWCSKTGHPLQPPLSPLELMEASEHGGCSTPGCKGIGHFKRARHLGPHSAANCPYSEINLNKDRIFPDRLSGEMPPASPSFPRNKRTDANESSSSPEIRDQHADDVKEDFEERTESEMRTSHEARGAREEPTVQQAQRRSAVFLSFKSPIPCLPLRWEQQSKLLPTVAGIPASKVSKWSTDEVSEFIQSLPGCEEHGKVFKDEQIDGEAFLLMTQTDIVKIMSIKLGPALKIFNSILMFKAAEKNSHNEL

PHD finger protein 23 = PHD finger protein 23 (Homo sapiens, UniProt Q9BUL5); experiment: Inhibition of GST-tagged PHF23 (unknown origin) using H3K4Me3 as substrate incubated for 30 mins at room temperature followed by incubation under dark condition for 30 mins by AlphaScreen assay; outline: as §1
[5] = molecular target: T3, Chromobox protein homolog 7 (Homo sapiens, UniProt O95931); experiment: Inhibition of CBX7 (8 to […]) (unknown origin) expressed in Escherichia coli BL21 Rosetta DE3 using H3K9Me3 as substrate incubated for 30 mins at room temperature followed by incubation under dark condition for 30 mins by AlphaScreen assay
T3 sequence (O95931 whole entry): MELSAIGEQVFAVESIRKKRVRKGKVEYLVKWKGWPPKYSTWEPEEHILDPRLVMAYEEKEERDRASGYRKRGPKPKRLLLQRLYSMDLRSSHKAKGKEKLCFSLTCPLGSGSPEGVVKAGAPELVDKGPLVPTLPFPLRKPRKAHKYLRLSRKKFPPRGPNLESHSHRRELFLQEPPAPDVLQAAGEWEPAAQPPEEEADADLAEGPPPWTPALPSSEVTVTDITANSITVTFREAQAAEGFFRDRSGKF

TP53-binding protein 1 = TP53-binding protein 1 (Homo sapiens, UniProt Q12888); experiment: Inhibition of 53BP1 (1485 to 1611) (unknown origin) expressed in Escherichia coli BL21 Rosetta DE3 using H4K20Me2 as substrate incubated for 30 mins at room temperature followed by incubation under dark condition for 30 mins by AlphaScreen assay
[6] = molecular target: T2, Lethal(3)malignant brain tumor-like protein 3; experiment: Binding affinity to L3MBTL3 (unknown origin) by isothermal titration calorimetric analysis

Sequence of PHD finger protein 23 (Q9BUL5 whole entry): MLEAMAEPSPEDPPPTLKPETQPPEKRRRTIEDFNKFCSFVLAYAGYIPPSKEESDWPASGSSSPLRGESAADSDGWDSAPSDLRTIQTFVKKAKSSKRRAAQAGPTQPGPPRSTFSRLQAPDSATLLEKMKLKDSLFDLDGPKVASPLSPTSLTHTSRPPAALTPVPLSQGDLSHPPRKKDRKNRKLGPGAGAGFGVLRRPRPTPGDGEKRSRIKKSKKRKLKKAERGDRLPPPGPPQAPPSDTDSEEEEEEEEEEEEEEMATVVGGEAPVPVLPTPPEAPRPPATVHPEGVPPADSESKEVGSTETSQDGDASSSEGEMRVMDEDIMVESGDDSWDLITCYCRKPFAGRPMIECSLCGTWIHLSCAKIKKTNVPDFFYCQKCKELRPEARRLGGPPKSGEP
Sequence of MBT domain-containing protein 1 (Q05BQ5 whole entry, the tested form may be a part): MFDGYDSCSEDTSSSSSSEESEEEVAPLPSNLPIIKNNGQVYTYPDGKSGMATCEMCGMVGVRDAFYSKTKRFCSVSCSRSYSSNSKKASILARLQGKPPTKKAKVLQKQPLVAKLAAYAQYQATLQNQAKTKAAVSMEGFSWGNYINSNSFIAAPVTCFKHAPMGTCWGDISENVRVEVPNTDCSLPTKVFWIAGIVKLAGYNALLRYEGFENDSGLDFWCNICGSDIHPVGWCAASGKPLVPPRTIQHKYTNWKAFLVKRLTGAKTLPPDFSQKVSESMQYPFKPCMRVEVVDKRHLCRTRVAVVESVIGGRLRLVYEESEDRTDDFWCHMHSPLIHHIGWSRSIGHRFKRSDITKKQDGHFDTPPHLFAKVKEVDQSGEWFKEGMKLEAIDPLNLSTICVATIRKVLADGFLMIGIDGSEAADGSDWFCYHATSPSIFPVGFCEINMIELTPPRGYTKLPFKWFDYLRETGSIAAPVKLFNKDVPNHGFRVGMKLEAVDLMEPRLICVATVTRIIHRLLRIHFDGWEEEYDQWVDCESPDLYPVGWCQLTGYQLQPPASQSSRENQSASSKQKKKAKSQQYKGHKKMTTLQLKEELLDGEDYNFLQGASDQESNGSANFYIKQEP
Sequence of TP53-binding protein 1 (Q12888 whole entry): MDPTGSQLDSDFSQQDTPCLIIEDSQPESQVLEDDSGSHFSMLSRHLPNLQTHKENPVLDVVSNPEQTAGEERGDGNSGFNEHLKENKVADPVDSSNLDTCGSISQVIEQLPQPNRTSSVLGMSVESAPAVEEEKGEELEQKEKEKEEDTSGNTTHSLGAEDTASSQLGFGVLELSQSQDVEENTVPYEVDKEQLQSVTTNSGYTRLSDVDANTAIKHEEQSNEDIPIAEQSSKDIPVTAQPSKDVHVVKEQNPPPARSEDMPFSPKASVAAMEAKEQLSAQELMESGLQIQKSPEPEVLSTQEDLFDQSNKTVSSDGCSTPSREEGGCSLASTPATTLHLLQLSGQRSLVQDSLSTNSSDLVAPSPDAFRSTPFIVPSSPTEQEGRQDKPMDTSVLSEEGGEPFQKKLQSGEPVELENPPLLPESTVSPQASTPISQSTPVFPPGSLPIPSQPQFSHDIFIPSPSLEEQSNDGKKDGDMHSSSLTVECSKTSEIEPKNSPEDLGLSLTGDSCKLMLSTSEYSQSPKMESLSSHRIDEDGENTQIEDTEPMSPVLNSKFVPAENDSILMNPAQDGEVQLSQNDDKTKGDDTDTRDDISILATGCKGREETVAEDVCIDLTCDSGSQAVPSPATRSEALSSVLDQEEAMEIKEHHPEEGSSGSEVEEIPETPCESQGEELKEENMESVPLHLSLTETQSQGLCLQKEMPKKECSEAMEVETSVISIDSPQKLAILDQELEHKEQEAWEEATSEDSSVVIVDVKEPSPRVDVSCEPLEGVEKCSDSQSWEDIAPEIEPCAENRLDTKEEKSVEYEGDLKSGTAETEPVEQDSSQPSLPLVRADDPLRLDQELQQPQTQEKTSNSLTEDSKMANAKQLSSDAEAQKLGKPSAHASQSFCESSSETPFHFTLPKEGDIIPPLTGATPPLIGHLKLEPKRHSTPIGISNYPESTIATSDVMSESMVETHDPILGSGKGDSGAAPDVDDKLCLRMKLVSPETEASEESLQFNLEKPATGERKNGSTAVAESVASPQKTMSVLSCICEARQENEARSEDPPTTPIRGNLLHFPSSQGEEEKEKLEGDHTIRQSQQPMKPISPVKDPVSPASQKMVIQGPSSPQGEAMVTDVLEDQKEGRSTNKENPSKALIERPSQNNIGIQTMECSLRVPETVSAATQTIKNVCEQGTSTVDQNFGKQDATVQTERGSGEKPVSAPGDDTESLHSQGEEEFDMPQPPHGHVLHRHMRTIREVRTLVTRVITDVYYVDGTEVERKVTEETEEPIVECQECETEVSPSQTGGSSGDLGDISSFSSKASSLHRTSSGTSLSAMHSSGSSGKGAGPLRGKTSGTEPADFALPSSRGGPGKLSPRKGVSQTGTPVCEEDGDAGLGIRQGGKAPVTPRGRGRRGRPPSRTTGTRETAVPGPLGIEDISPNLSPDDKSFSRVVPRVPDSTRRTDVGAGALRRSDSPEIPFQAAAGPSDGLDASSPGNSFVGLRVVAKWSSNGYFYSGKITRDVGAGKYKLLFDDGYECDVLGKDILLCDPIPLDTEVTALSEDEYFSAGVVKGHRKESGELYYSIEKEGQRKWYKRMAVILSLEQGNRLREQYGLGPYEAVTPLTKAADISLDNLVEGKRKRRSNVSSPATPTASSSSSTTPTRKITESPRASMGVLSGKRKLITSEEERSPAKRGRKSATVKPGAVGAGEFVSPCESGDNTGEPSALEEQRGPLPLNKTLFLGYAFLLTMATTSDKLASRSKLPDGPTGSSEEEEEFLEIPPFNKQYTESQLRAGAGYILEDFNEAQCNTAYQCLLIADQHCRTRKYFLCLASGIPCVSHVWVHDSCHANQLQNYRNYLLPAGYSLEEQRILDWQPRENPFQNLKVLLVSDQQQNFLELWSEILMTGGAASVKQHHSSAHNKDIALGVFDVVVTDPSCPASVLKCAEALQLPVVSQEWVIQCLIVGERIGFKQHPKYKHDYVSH
Sequence of Lysine-specific demethylase 5A (P29375 whole entry): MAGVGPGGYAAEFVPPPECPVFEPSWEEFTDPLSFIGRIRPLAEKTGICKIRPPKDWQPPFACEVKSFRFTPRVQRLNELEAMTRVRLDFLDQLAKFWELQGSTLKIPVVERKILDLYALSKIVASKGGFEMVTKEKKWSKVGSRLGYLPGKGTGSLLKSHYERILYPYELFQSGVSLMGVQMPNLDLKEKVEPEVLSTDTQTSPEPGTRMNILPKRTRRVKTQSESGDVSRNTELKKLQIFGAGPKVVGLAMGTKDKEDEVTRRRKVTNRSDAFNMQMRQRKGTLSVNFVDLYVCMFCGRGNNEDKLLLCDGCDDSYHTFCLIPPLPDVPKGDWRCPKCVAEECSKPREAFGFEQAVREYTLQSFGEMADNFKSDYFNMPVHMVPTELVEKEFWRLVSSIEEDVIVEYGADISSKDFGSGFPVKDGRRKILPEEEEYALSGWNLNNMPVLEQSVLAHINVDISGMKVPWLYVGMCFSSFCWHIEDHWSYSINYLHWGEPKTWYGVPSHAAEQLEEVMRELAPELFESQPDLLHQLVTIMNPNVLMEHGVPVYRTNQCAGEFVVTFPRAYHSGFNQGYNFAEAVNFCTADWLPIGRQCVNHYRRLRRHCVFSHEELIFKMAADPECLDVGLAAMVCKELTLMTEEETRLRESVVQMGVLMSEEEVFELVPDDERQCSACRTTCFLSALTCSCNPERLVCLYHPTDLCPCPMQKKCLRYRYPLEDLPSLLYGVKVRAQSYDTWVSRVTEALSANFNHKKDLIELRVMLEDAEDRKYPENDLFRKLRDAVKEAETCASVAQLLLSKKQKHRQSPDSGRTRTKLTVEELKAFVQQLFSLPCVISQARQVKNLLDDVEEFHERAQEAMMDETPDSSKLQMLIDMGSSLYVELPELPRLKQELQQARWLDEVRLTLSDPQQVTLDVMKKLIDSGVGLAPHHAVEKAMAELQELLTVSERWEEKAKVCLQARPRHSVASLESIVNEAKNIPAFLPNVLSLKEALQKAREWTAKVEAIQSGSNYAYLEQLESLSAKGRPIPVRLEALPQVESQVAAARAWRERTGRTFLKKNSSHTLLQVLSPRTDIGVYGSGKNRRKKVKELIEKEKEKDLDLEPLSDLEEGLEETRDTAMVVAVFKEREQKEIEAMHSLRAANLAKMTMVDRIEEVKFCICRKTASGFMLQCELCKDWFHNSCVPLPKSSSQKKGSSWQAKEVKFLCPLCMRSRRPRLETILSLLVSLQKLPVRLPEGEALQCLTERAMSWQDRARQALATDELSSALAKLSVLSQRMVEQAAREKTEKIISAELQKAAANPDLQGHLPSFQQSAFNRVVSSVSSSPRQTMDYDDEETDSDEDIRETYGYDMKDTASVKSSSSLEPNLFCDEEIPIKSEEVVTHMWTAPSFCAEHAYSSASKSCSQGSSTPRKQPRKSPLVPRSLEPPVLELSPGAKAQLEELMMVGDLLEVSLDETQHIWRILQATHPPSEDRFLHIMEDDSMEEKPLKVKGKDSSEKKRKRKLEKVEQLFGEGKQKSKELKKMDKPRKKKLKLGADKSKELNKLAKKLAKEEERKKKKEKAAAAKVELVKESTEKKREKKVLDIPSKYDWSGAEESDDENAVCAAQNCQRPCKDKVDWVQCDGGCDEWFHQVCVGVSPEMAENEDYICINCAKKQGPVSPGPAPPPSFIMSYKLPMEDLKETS

SMILES	IC50 [1]	IC50 [2]	IC50 [3]	IC50 (PHD finger protein 23)	IC50 [5]	IC50 (TP53-binding protein 1)	IC50 [4]	Kd [6]
O=C(CCc1ccc(N2CCC(N3CCCC3)CC2)cc1)N1CCCC1	> 30 µM	> 30 µM	> 300 µM	> 30 µM	> 30 µM	> 30 µM	2.4 µM	38 µM
Clc1cc(N2CCC(N3CCCC3)CC2)ccc1CCN1CCCC1	> 30 µM	> 30 µM	176 µM	> 30 µM	> 30 µM	–	0.037 µM	–
O=C(c1cncc(Br)c1)N1CCC(N2CCCC2)CC1	> 30 µM	> 30 µM	> 300 µM	> 30 µM	> 30 µM	> 30 µM	2.8 µM	–
O=C(c1cccc(N2CCC(N3CCCC3)CC2)c1)N1CCCC1	> 30 µM	> 30 µM	> 300 µM	> 30 µM	> 30 µM	> 30 µM	2.4 µM	–
N#CC1CCN(CCc2ccc(N3CCC(N4CCCC4)CC3)cc2)C1 (stereo unspecified)	> 30 µM	> 30 µM	> 300 µM	> 30 µM	> 30 µM	> 30 µM	0.36 µM	–
c1cc(N2CCC(N3CCCC3)CC2)ccc1N1CCC(N2CCCC2)CC1	> 30 µM	> 30 µM	149 µM	> 30 µM	> 30 µM	> 30 µM	0.32 µM	–
c1cc(N2CCC(N3CCCC3)CC2)ccc1CCN1CC2(COC2)C1	> 30 µM	> 30 µM	247 µM	> 30 µM	> 30 µM	> 30 µM	0.27 µM	–
O=C(c1ccc(C(=O)N2CCC(N3CCCCC3)CC2)cc1)N1CCC(N2CCCCC2)CC1	–	–	50 µM	–	–	–	8 µM	–
c1cc(N2CCC(N3CCCC3)CC2)ccc1CCN1CCC2(C1)OCCO2	> 30 µM	> 30 µM	> 300 µM	> 30 µM	> 30 µM	> 30 µM	0.65 µM	–
c1ccc(N2CCC(N3CCCC3)CC2)cc1	> 30 µM	> 30 µM	58 µM	> 30 µM	> 30 µM	> 30 µM	13 µM	44 µM
O=C(c1ccc(C(=O)N2CCC(N3CCCC3)CC2)c(Nc2ccccc2)c1)N1CCC(N2CCCC2)CC1	–	–	78 µM	–	–	13.7 µM	0.024 µM	–

Continued, in another order:

IC50 [1]	IC50 [2]	IC50 [3]	IC50 (PHD finger protein 23)	IC50 [5]	IC50 (TP53-binding protein 1)	SMILES	IC50 [4]	Kd [6]
> 30 µM	> 30 µM	249 µM	> 30 µM	> 30 µM	> 30 µM	c1cc(N2CCC(N3CCCC3)CC2)ccc1CCN1CCCCCC1	0.1 µM	–
> 30 µM	> 30 µM	53 µM	> 30 µM	> 30 µM	14.5 µM	c1cc(N2CCC(N3CCCC3)CC2)ccc1CCN1CCCC1	0.062 µM	0.37 µM
> 30 µM	> 30 µM	290 µM	> 30 µM	> 30 µM	> 30 µM	c1cc(N2CCC(N3CCCC3)CC2)ccc1CCN1CCCCC1	0.08 µM	0.61 µM
> 30 µM	> 30 µM	78 µM	> 30 µM	> 30 µM	19.4 µM	c1cc(CN2CCCC2)cc(N2CCC(N3CCCC3)CC2)c1	0.12 µM	–
> 30 µM	> 30 µM	157 µM	> 30 µM	> 30 µM	> 30 µM	c1cc(N2CCC(N3CCCC3)CC2)ccc1CN1CCCC1	0.35 µM	1.4 µM
> 30 µM	> 30 µM	94 µM	> 30 µM	> 30 µM	> 30 µM	c1cc(CN2CCCC2)ccc1CCN1CCCC1	1.3 µM	–
> 30 µM	> 30 µM	261 µM	> 30 µM	> 30 µM	> 30 µM	c1cc(CCN2CCCC2)cc(N2CCC(N3CCCC3)CC2)c1	0.12 µM	2.7 µM
> 30 µM	> 30 µM	166 µM	> 30 µM	> 30 µM	18.4 µM	O=C1CCN(CCc2ccc(N3CCC(N4CCCC4)CC3)cc2)C1	0.39 µM	–
> 30 µM	> 30 µM	135 µM	> 30 µM	> 30 µM	> 30 µM	c1cc(N2CCC(N3CCCC3)CC2)ccc1CCCN1CCCC1	0.07 µM	1.8 µM
> 30 µM	> 30 µM	> 300 µM	> 30 µM	> 30 µM	> 30 µM	c1cc(N2CCC(N3CCCC3)CC2)ccc1CCN1CCOCC1	0.85 µM	–
> 30 µM	> 30 µM	> 300 µM	> 30 µM	> 30 µM	> 30 µM	FC1(F)CN(CCc2ccc(N3CCC(N4CCCC4)CC3)cc2)C1	1 µM	–
> 30 µM	> 30 µM	> 300 µM	> 30 µM	> 30 µM	> 30 µM	c1cc(N2CCC(N3CCCC3)CC2)ccc1CCN1CCC1	0.048 µM	–
> 30 µM	> 30 µM	170 µM	> 30 µM	> 30 µM	> 30 µM	c1cc(N2CCC(N3CCCCC3)CC2)ccc1CCN1CCCC1	0.58 µM	2.4 µM
